Publication PMC4860949 (Bioorganic & medicinal chemistry, 2016)
“And” between values parts separate entries of the source, which are not always exact repeats. Equal entries are not always repeated. “Also recorded” adds a separate entry of the source.

What was measured:
[1] = test system: Dd2 drug-resistant strain of P. falciparum; experiment: Antimalarial bioassay: 72 h in vitro parasite growth assay, SYBR Green I; format: cell-based, Plasmodium falciparum; details: for Antiplasmodial activity (in words): Dd2 drug-resistant strain of P. falciparum; for Concentration at which compound was inactive in antimalarial assay: Dd2 strain, inactive at this (highest tested) dose
Summary of the method: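 Ring-stage Dd2 cultures (1% hematocrit, 1% parasitaemia) were grown for 72 h with increasing test compound concentrations at 37 °C in a humidified chamber under low oxygen (5.06% CO2, 4.99% O2, 89.95% N2). Viability was measured by SYBR Green I DNA quantitation. IC50 came from nonlinear regression as the mean of three independent determinations in duplicate, ± S.E.M. Artemisinin served as positive control.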

[2] = test system: HEK293 (Human Embryonic Kidney) cells; experiment: In vitro cytotoxicity against HEK293 cells; format: cell-based; details: 24 h
[3] = test system: 3D7 strain of P. falciparum; details: chloroquine-sensitive strain; cited from earlier work

| SMILES | Antiplasmodial activity (in words) [1] | Concentration up to which no inhibition/toxicity to HEK cells was detected [2] | Inhibition of 3D7 strain of P. falciparum (in words) [3] | Antiplasmodial activity (in words) ([1]; listed as Betulinic acid (3)) | Concentration at which compound was inactive in antimalarial assay [1] |
| --- | --- | --- | --- | --- | --- |
| CCCCCC(=O)c1c(O)cc(O)c2c1OC1=C(C(=O)C(C)(C)C(=O)C1(C)C)C2CC(C)C (racemic) [Compound 1, (±)-4,9-dihydro-6,8-dihydroxy-2,2,4,4-tetramethyl-5-hexanoyl-9-isobutyl-1H-xanthene-1,3(2H)-dione] | strong antiplasmodial activity; also recorded: strong antimalarial activity | 3.125 µM |  |  |  |
| CC(C)=CCCC1=CCC2(C(=O)C(C)(C)C(=O)C(C)(C)C2=O)C(CC(C)C)C1 (racemic) [Compound 2, (±)-2,2,4,4-tetramethyl-11-isobutyl-9-(4-methyl-3-penten-1-yl)-spiro[5.5]undec-8-ene-1,3,5-trione] | moderate antiplasmodial activity | 100 µM |  |  |  |
| C=C(C)[C@@H]1CC[C@]2(C(=O)O)CC[C@]3(C)[C@H](CC[C@@H]4[C@@]5(C)CC[C@H](O)C(C)(C)[C@@H]5CC[C@]43C)[C@@H]12 [Compound 3, betulinic acid] |  |  | inhibit | moderate inhibitory effect |  |
| C[C@H]1[C@H](C)CC[C@]2(C(=O)O)CC[C@]3(C)C(=CC[C@@H]4[C@@]5(C)CC[C@H](O)C(C)(C)[C@@H]5CC[C@]43C)[C@H]12 [Compound 5, ursolic acid] | inactive |  |  |  | 40 µM |
| CCCCCC(=O)c1c(O)cc(O)cc1O [Compound 6, 1-(2,4,6-trihydroxyphenyl)-1-hexanone] | inactive |  |  |  | 90 µM and 80 µM |
